# Bioassay records as filed in PubChem.
# TAAR1 agonist – human TAAR1 agonists, primary screen, Fluo-8 calcium fluorescence, CHO RD-HGA16 cells | 360,000 tested, 0.99% active | Trace amine-associated receptor 1 (Homo sapiens), Q96RJ0 | activation, % at 3 µM | vehicle wells 0%, saturating PEA agonist 100%;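 active = activation above the mean activation of all test compounds in the run plus 3 SD, cut at about 38% in these data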
#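 Test system: RD-HGA16 (CHO) cells co-expressing Gα16 and hTAAR1; dosing: one-point dosing at 3 µM (nominal); timing: 17-24 h seeding, 75 min 37 °C dye, 30 min RT; signal: kinetic Fluo-8 calcium fluorescence; read-out basis: % activation relative to PEA EC100 response; controls: DMSO and PEA EC100; replicates: n 1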
# GalR3 antagonist – GalR3 antagonists in HEK293 cells, primary screen, cell-based, fluorescence readout. HEK293 GalR3-CNG cAMP membrane potential fluorescence; galR3 body fused to GalR1 C-terminus. inhibition, % at 3 µM. 360,000 tested, 0.44% active. AID 651719, 2012;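 active = inhibition above the screen-wide average plus 3 SD, cut at about 13% in these data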;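 also: forskolin and galanin both at EC90 stimulate the cells; cAMP rise reported by CNG channel membrane potential dye signal; 0% = forskolin plus galanin with DMSO and 100% = forskolin alone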
# CHO parental Ca – ATP-evoked calcium signal inhibitors, parental CHO, primary screen, counter-screen for OX1R antagonist project, cell-based, fluorescence, Fluo-8 calcium dye | parental CHO-K1, ATP-induced calcium, Fluo-8 fluorescence | inhibition, % at 5.6 µM | 330,000 tested, 0.63% active | AID 463079, 2010;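 active = inhibition above that plate's mean sample inhibition plus 3 SD, cut at about 26% in these data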;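 also: 0% = ATP-challenged DMSO wells and 100% = DMSO wells without ATP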
#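 Material – parental CHO cells · Reagent – ATP stimulus · Compound – single nominal dose of 5.6 µM per compound · Detection – Fluo-8 fluorescence · Read-out basis – percent inhibition of calcium signal · Controls – ATP-challenged DMSO wells low, unchallenged DMSO wells high · Repeats – no replicates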
# OX1R antag-1 – OX1R (HCRTR1) antagonists, primary screen, fluorescence, CHO/OX1R cells, Fluo-8 calcium, orexin A | Orexin/Hypocretin receptor type 1 (Homo sapiens), O43613 | Fluo-8 calcium fluorescence | 330,000 tested, 0.43% active | inhibition, % at 5 µM | AID 434989, 2010;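 active = inhibition above its plate's threshold, mean inhibition of all tested compounds on the plate plus 3 SD, cut at about 37% in these data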;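 also: 0% = orexin A challenge wells and 100% = SB-334867-A antagonist wells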
# Target sequence (O43613 whole entry, looked up): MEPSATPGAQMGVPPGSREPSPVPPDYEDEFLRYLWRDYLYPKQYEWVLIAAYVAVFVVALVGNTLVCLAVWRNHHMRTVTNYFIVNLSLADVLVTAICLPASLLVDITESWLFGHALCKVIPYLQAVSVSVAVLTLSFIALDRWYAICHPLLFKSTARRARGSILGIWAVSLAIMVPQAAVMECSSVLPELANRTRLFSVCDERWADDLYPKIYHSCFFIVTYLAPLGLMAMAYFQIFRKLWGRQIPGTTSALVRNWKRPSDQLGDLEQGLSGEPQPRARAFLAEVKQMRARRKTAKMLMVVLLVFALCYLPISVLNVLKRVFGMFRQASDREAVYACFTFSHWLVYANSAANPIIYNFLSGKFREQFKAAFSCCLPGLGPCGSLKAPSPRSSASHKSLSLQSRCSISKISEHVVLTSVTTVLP
# TAAR1 antag – human TAAR1 antagonists, primary screen, Fluo-8 calcium fluorescence, CHO RD-HGA16 cells. Trace amine-associated receptor 1 (Homo sapiens), Q96RJ0. antagonist. inhibition, % at 3 µM. 360,000 tested, 1.5% active. AID 624466, 2012;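 active = inhibition above a per-plate cutoff, the mean inhibition of test compounds on that plate plus 3 SD, cut at about 49% in these data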;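 also: 0% = DMSO plus EC80 beta-PEA response and 100% = DMSO alone without agonist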
#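 Test system: RD-HGA16 CHO cells with stable hTAAR1 and Gα16 / Probe or stimulus: EC80 β-phenethylamine stimulus / Times: seeding 17-24 h prior, 75-min 37 °C, 30-min RT dye loading / Detection: Fluo-8 calcium-sensitive fluorescence / Read-out basis: % inhibition scaled between DMSO and EC80 PEA controls / Repeats: singlicate, one well per test compound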
# OX1R antag-2 – antagonists of human orexin 1 receptor (OX1R); OX1R-expressing cells, FRET antagonist read-out; inhibition, % at 6.6 µM; 330,000 tested, 1.8% active; AID 485270, 2010; in the data active = inhibition mostly above about 38%, no sharp cut-off; inactive = mostly below about 40%;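 also: 0% = agonist challenge alone and 100% = reference antagonist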
# GalR3 antag conf – GalR3 antagonist hit confirmation, cell-based, fluorescence, triplicate; inhibition, % at 3 µM; AID 652245, 2013; 1,600 tested, 59% active; HEK293 GalR3 CNG cAMP biosensor, membrane potential fluorescence; galR3 fused to GalR1 carboxy tail; challenged with forskolin and galanin at EC90; shares compounds with GalR3 antagonist;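 active = inhibition above the primary screen's cutoff, the mean inhibition of all screened compounds plus 3 SD, cut at about 13% in these data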;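 also: 0% = forskolin plus galanin and 100% = forskolin alone with DMSO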
# HEK-CNG parental – nonspecific cAMP agonists in parental HEK-CNG cells, counter-screen for GalR3 antagonist project, cell-based, fluorescence, high throughput; activation, % at 3 µM; shares compounds with GalR3 antagonist; 1,600 tested, 10% active; HEK293-CNG parental cells, cAMP membrane potential fluorescence; normalised: DMSO wells 0%, forskolin wells 100%; AID 652268, 2013; in the data active = activation above about 1.3%
# Numbers without * were called inactive; / = no result given. An excerpt weighted towards active compounds, which were near 4.2% of everything screened.
SMILES,TAAR1 agonist,GalR3 antagonist,CHO parental Ca,OX1R antag-1,TAAR1 antag,OX1R antag-2,GalR3 antag conf,HEK-CNG parental
COc1ccc(C2c3cc(OC)c(OC)cc3CC3C(=O)OCC32)cc1OC (stereo not drawn),1.5,62.0*,/,/,12.2,/,65.1*,0.0
CCCCCn1c(=O)[nH]c2cc(C(=O)N3CCN(Cc4ccc5c(c4)OCO5)CC3)ccc2c1=O,4.9,98.9*,-0.9,-10.6,20.1,23.2,106.4*,-0.9
CCc1cccc(NC(=O)CCNC(=O)Cn2ccc3ccccc3c2=O)c1,1.8,-8.2,-6.6,-24.2,-8.4,26.7,/,/
COc1ccccc1C(=O)NNC(=S)NC(=O)c1cc(OC)c(OC)c(OC)c1,29.5,-3.9,0.7,11.6,18.4,21.6,/,/
CCCOC(=O)CCCC[C@H]1SC[C@@H](NC(=O)OC)[C@H]1NC(=O)OC,-0.3,13.9*,-0.1,-17.5,-11.1,-1.9,4.8,0.3
COc1ccc(-n2nc3c(N4CCC(C(=O)NCc5ccccc5C)CC4)nnc(C)c3c2C)cc1,/,/,-23.9,-18.6,/,2.1,/,/
Cc1cc(C)cc(OCC(=O)NNC(=O)c2cc(C)[nH]n2)c1,1.5,-2.6,5.2,-4.4,8.6,13.7,/,/
C#Cc1cccc(-n2nnc(C(C)=O)c2C)c1,6.5,-7.5,-14.5,-1.7,-2.2,8.4,/,/
CCN(CC)S(=O)(=O)c1ccc(NC(=O)c2ccc(CN3CCOCC3)cc2)cc1,10.8,101.4*,6.2,-4.6,3.3,24.0,106.3*,-0.7
O=C(NC1CCN(Cc2ccccc2)CC1)c1ccc2c(c1)[nH]c(=O)n2Cc1ccc(F)cc1,5.9,54.6*,-21.7,-38.5,-15.7,7.7,59.4*,0.6
CCc1nc(SCC(=O)c2ccccc2)c2ccccc2n1,14.8,-3.9,-46.9,-53.8,18.9,41.0,/,/
Cc1ccc(OCC(=O)OCC(=O)Nc2sccc2C(N)=O)cc1C,10.9,27.4*,11.1,20.8,18.2,10.1,2.7,-0.2
CCOc1cc(CNCC2CCCN2CC)cc(Cl)c1OC (stereo not drawn),3.0,15.2*,7.9,-17.3,-25.7,15.3,2.7,1.1
CC(/C=C1\SC(=S)N(c2ccc(C(=O)O)cc2)C1=O)=C\c1ccccc1,-2.5,-0.5,19.2,25.1,-2.8,25.8,/,/
COc1ccc(-c2cc(C(=O)Nc3cc(OC)c(OC)c(OC)c3)no2)cc1OC,/,/,-15.8,-29.0,/,16.3,/,/
COc1ccccc1CCC(=O)OCC(=O)NC1CCCC1,0.9,-4.4,-17.4,-8.1,-23.2,1.9,/,/
Cc1nc(SCc2nc3ccc(C(=O)c4ccccc4)cc3[nH]2)c2oc3ccccc3c2n1,9.9,13.8*,-17.7,26.8,24.7,31.1,21.9*,0.4
COc1ccccc1Cc1c(-c2ccco2)nc2ccc(Cl)cn12,-0.7,27.7*,/,/,-13.2,/,18.5*,0.5
CN1CCN(C(=S)C(=O)Nc2ccc(Br)cc2)CC1,3.4,39.6*,1.5,-8.8,-0.7,15.6,3.8,0.1
CC(=O)N/C(=C/c1ccc2c(c1)OCO2)C(=O)NC(Cc1ccccc1)C(=O)O (stereo not drawn),2.5,15.9*,-17.4,-17.3,-42.2,21.9,-0.3,0.1
